Source: ChEMBL document CHEMBL2163259, “ADME-guided design and synthesis of aryloxanyl pyrazolone derivatives to block mutant superoxide dismutase 1 (SOD1) cytotoxicity and protein aggregation: potential application for the treatment of amyotrophic lateral sclerosis” (J Med Chem, 2012)
Calls of active or inactive are those of the source. The calls are words filed in the database; no cut-off is given here.

Key:
[1] = Half life in mouse microsomes at 5 uM incubated for 1 hr at 37 degC in presence of NADPH; assay type: ADME, Microsome; details: 1 h, 5 µM
[2] = Plasma concentration in B6SJL mouse at 300 mg/kg after 3 hrs by mass spectrometry; assay type: ADME, organism-based; set-up: dose 300 mg/kg
In short: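 B6SJL mice were given a single 300 mg/kg intraperitoneal bolus. Blood and brain were collected at 0, 1, 3, 6, 12 and 24 h, flash-frozen in liquid nitrogen and stored at -80 °C. Samples were analyzed by mass spectrometry with ESI ionization in MRM mode.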

[3] = AUClast in Sprague-Dawley rat at 1 mg/kg, po; assay type: ADME, organism-based; set-up: dose 1 mg/kg, route oral, time 0 - last; details: plasma
In short: (§1)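 Sprague-Dawley rats given a single 1 mg/kg bolus, intravenous or oral. Plasma PK parameters (AUC, dose-normalised AUC, half-life, clearance, Vss, Cmax, Tmax, oral bioavailability) derived from plasma levels.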

Rattus norvegicus [4] = test: Dose normalised AUC in Sprague-Dawley rat at 1 mg/kg, iv; assay type: ADME, organism-based; set-up: dose 1 mg/kg, route intravenous; details: in vivo; in short: as §1
[5] = Half life in Sprague-Dawley rat at 1 mg/kg, po; assay type: ADME, organism-based; set-up: dose 1 mg/kg, route oral; details: in vivo; in short: as §1
[6] = Volume of distribution at steady state in Sprague-Dawley rat at 1 mg/kg, iv; assay type: ADME, organism-based; set-up: dose 1 mg/kg, route intravenous; details: in vivo, read-out: Vdss
In short: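 Sprague-Dawley rats received a single bolus of 1 mg/kg by i.v. or by oral route. Plasma PK parameters were derived from the plasma concentration profile.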

hERG = hERG (Homo sapiens, UniProt Q12809); test: Inhibition of human ERG expressed in human HEK293 cells at 10 uM by patch clamp assay; assay type: cell-based; details: HEK293 cells that express hERG
In short: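 Cloned hERG potassium channels expressed in HEK293 cells. FASTPatch patch-clamp screen with test compound at 10 μM, two experiments. E-4031 used as positive control. Solubility at test concentration checked by TurboSol; value given as mean % hERG antagonism.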

Cytochrome P450 2C9 = Cytochrome P450 2C9 (Homo sapiens, UniProt P11712); test: Inhibition of CYP2C9; assay type: ADME
In short: (§2)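 Reversible inhibition of CYP isozymes in human liver microsomes, each isozyme with a single probe substrate. CYP3A4 tested with both testosterone and midazolam. IC50 determined.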

Cytochrome P450 2C19 = Cytochrome P450 2C19 (Homo sapiens, UniProt P33261); test: Inhibition of CYP2C19; assay type: ADME; in short: as §2
Cytochrome P450 3A4 = Cytochrome P450 3A4 (Homo sapiens, UniProt P08684); test: Inhibition of CYP3A4 using midazolam as substrate; assay type: ADME; in short: as §2
[7] = target: Adenosine receptor A1 (Homo sapiens) (UniProt P30542); test: Inhibition of human adenosine A1 receptor at 10 uM by radioligand displacement assay
In short: (§3)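 LeadProfilingScreen panel of 68 in vitro enzyme and receptor assays. Compound tested at 10 μM in duplicate.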

[8] = target: Alpha-1A adrenergic receptor (Rattus norvegicus) (UniProt P43140); test: Inhibition of rat adrenergic alpha1A receptor at 10 uM by radioligand displacement assay
In short: (§4)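 Single concentration of 10 μM, tested in duplicate as part of a contracted panel of 68 in vitro enzyme and receptor assays. The panel covers common adverse CNS, cardiovascular, pulmonary and genotoxic targets.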

[9] = target: Alpha-1B adrenergic receptor (Rattus norvegicus) (UniProt P15823); test: Inhibition of rat adrenergic alpha1B receptor at 10 uM by radioligand displacement assay; in short: as §4
[10] = target: L-type calcium channel, dihydropyridine site (Rattus norvegicus, UniProt P22002+P27732+Q02485); test: Inhibition of rat calcium channel L-type, dihydropyridine site at 10 uM by radioligand displacement assay; in short: as §4
[11] = target: D(3) dopamine receptor (Homo sapiens) (UniProt P35462); test: Inhibition of human dopamine D3 receptor at 10 uM by radioligand displacement assay; in short: as §4
[12] = target: Gamma-aminobutyric acid type B receptor subunit 1 (Homo sapiens) (UniProt Q9UBS5); test: Inhibition of human GABAB1A receptor at 10 uM by radioligand displacement assay; in short: as §3
[13] = target: Glucocorticoid receptor (Homo sapiens) (UniProt P04150); test: Inhibition of human glucocorticoid receptor at 10 uM by radioligand displacement assay; in short: as §4
[14] = target: Glutamate NMDA receptor (Rattus norvegicus) (UniProt P35439+Q00959+Q00960+Q00961+Q62645+Q8VHN2+Q9R1M7); test: Inhibition of rat NMDA receptor glutamate and glycine binding site at 10 uM by radioligand displacement assay; assay type: protein-complex assay; in short: as §4
[15] = target: Histamine H3 receptor (Homo sapiens) (UniProt Q9Y5N1); test: Inhibition of human histamine H3 receptor at 10 uM by radioligand displacement assay; in short: as §4
Mus musculus [16] = species: Mus musculus; test: Inhibition of mouse IL-1 at 10 uM by radioligand displacement assay; in short: as §4
[17] = target: Muscarinic acetylcholine receptor M1 (Homo sapiens) (UniProt P11229); test: Inhibition of human muscarinic M1 receptor at 10 uM by radioligand displacement assay; in short: as §4
[18] = target: Neuropeptide Y receptor type 1 (Homo sapiens) (UniProt P25929); test: Inhibition of human Neuropeptide Y Y1 receptor at 10 uM by radioligand displacement assay; in short: as §3
Homo sapiens [19] = species: Homo sapiens; test: Inhibition of human nicotinic acetylcholine receptor bungarotoxin binding site at 10 uM by radioligand displacement assay
In short: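 Single concentration of 10 μM, tested in duplicate in a contract panel of 68 in vitro enzyme and receptor binding assays covering common adverse CNS, cardiovascular, pulmonary and genotoxic targets.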

[20] = target: Kappa-type opioid receptor (Homo sapiens) (UniProt P41145); test: Inhibition of human kappa-type opioid receptor at 10 uM by radioligand displacement assay; in short: as §4
[21] = target: Platelet-activating factor receptor (Homo sapiens) (UniProt P25105); test: Inhibition of platelet activating factor receptor at 10 uM by radioligand displacement assay; in short: as §4
[22] = target: Prostaglandin E2 receptor EP4 subtype (Homo sapiens) (UniProt P35408); test: Inhibition of human prostanoid receptor EP4 at 10 uM by radioligand displacement assay; in short: as §4
[23] = target: 5-hydroxytryptamine receptor 1A (Homo sapiens) (UniProt P08908); test: Inhibition of human 5HT1A receptor at 10 uM by radioligand displacement assay; in short: as §3
Homo sapiens [24] = species: Homo sapiens; test: Inhibition of human Sigma delta2 receptor at 10 uM by radioligand displacement assay; in short: as §3
Rattus norvegicus [25] = species: Rattus norvegicus; test: Inhibition of rat GABA transporter at 10 uM by radioligand displacement assay; in short: as §4
[26] = target: Sodium-dependent noradrenaline transporter (Homo sapiens) (UniProt P23975); test: Inhibition of human norepinephrine transporter at 10 uM by radioligand displacement assay; in short: as §4
Mus musculus [27] = test: Neuroprotective activity in SOD1 G93A mutant B6SJL mouse ALS model assessed as life extension at 10 mg/kg administered qd for 1 week (reference value: 125.7 +/- 4.9 days); assay type: functional
[28] = system: Superoxide dismutase [Cu-Zn] (Homo sapiens), P00441 [G94A]; test: Inhibition of SOD1 G93A mutant aggregation-induced cytotoxicity in human HeLa cells by cytotoxicity protection assay; assay type: cell-based

Alpha-1B adrenergic receptor (Rattus norvegicus), sequence (P15823 whole entry): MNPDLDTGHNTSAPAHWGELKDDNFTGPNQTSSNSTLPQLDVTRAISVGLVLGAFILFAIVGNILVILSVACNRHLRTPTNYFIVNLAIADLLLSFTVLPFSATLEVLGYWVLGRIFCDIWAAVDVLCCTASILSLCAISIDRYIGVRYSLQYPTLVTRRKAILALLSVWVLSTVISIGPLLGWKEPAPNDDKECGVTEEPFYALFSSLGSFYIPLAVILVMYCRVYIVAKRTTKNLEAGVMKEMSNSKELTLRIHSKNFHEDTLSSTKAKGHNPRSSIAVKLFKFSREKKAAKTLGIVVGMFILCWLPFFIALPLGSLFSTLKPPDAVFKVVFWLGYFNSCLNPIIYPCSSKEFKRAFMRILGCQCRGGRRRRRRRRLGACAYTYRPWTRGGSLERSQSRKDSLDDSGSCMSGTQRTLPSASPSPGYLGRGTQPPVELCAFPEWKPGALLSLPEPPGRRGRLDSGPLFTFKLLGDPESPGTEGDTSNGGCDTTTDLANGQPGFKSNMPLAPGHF
Sodium-dependent noradrenaline transporter (Homo sapiens), sequence (P23975 whole entry): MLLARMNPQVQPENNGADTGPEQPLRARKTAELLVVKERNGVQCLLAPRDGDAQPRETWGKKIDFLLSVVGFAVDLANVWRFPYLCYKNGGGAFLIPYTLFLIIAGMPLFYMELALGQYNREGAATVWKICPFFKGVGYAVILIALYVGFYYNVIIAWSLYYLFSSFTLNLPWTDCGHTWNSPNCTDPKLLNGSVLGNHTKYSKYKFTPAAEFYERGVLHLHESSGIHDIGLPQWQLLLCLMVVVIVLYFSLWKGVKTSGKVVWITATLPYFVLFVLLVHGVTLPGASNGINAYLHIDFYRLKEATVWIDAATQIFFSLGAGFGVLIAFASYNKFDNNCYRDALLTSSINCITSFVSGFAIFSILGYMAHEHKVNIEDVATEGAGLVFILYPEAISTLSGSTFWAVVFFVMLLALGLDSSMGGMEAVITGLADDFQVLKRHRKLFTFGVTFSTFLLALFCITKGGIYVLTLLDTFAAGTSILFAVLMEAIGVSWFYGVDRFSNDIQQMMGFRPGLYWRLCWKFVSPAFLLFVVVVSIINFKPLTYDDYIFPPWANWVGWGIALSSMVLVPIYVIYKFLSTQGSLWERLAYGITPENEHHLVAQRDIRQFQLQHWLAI
hERG, sequence (Q12809 whole entry): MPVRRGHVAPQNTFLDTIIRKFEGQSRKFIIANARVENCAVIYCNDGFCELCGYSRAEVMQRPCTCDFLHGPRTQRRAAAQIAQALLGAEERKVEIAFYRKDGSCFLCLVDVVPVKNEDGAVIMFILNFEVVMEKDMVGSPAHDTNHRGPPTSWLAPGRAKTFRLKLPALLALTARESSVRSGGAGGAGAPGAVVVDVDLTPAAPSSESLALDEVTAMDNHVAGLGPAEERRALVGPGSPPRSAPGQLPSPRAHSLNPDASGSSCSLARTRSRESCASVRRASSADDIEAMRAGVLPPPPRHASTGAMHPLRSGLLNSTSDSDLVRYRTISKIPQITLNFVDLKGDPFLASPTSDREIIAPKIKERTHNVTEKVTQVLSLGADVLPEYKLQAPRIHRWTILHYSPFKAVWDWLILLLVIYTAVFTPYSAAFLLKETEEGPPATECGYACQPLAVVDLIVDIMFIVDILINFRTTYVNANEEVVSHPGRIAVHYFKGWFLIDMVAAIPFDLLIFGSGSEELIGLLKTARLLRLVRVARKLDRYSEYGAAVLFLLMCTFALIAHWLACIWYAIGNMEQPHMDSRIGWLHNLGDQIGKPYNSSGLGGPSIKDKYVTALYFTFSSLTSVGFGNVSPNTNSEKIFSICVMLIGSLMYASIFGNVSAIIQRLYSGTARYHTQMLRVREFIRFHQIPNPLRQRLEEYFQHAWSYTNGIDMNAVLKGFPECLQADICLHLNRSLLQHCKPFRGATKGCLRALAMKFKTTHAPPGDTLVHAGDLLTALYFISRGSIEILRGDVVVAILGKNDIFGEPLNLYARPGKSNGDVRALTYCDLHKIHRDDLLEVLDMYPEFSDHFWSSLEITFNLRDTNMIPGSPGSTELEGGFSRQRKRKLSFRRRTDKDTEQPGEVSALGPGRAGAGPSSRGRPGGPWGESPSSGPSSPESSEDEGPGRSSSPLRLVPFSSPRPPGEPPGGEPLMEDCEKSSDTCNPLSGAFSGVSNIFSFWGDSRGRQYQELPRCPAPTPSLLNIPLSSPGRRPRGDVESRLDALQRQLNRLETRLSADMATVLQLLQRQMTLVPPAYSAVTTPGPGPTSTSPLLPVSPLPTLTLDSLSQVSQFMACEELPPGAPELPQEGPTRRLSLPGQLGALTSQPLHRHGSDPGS
Prostaglandin E2 receptor EP4 subtype (Homo sapiens), sequence (P35408 whole entry): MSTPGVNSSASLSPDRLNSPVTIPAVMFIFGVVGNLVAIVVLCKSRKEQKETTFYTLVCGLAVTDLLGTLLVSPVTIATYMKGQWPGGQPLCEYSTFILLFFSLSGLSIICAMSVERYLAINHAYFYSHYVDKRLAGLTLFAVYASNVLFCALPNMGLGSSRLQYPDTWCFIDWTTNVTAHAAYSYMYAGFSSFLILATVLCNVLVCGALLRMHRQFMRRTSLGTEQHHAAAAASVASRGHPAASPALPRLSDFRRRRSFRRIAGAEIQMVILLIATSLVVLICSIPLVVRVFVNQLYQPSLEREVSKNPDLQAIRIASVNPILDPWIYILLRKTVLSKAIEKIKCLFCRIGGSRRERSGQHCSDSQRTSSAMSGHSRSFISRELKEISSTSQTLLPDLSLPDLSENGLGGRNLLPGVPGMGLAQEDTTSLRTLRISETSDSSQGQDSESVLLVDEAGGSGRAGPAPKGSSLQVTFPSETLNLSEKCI
Cytochrome P450 2C19, sequence (P33261 whole entry): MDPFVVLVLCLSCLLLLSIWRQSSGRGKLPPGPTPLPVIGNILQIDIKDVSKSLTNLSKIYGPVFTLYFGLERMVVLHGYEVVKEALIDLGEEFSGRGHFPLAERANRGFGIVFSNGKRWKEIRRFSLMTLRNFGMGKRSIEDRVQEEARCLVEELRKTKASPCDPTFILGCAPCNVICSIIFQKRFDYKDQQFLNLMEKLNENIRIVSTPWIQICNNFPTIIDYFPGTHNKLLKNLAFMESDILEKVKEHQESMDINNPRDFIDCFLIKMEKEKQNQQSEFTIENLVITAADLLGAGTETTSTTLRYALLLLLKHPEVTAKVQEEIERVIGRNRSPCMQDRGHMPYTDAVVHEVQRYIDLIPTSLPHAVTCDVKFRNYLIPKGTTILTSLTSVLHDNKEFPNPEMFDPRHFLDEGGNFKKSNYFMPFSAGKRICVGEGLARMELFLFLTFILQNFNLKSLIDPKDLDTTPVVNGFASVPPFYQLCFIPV
5-hydroxytryptamine receptor 1A (Homo sapiens), sequence (P08908 whole entry): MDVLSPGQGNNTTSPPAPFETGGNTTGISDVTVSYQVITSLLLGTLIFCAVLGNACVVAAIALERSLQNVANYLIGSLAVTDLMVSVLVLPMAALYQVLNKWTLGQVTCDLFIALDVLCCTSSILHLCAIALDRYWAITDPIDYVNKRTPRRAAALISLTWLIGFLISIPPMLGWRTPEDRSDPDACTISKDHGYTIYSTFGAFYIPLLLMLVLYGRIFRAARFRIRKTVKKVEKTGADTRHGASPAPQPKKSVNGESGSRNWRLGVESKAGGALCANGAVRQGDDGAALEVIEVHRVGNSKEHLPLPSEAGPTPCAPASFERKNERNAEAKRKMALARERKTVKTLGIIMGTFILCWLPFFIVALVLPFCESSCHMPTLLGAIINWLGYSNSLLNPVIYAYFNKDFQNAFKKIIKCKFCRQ
Adenosine receptor A1 (Homo sapiens), sequence (P30542 whole entry): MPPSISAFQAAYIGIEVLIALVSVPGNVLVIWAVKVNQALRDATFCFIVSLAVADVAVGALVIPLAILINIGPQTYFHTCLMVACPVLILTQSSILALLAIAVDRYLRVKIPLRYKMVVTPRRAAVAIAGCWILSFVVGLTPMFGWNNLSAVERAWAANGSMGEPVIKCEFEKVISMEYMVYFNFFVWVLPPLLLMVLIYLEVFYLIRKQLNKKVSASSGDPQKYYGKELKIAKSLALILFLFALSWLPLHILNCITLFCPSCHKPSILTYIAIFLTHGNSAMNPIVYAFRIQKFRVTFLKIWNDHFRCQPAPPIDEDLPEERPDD
Kappa-type opioid receptor (Homo sapiens), sequence (P41145 whole entry): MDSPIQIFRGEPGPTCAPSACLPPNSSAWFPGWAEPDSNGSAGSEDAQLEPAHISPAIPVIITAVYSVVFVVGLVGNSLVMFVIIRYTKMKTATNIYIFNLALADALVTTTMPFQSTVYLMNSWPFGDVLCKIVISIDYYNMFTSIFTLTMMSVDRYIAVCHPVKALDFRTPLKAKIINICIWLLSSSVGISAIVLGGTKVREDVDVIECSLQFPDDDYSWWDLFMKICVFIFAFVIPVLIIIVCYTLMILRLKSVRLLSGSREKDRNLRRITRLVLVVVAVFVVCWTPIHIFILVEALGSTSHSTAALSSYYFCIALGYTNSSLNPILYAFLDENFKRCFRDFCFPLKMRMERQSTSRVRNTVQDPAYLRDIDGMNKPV
Cytochrome P450 2C9, sequence (P11712 whole entry): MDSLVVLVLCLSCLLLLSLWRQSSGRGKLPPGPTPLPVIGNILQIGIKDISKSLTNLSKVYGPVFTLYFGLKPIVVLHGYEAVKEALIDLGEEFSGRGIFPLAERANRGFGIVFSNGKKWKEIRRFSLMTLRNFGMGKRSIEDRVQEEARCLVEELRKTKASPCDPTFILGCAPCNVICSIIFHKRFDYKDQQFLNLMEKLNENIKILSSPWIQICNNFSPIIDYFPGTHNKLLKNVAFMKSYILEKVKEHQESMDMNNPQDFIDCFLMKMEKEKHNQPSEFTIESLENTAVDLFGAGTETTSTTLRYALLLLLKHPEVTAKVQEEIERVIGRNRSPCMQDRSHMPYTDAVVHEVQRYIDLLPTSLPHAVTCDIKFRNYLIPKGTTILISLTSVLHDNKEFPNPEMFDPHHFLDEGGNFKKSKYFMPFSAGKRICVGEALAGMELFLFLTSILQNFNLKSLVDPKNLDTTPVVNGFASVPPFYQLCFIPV

Structure (SMILES): O=c1cc(COc2cc(Cl)cc(Cl)c2)[nH][nH]1
- t1/2 [1]: 0.6 h
- concentration at 3 h [2]: 342 µM
- AUC(0-t) [3]: 0.042 µg·h/mL
- AUC/dose (Rattus norvegicus [4]): 184 ng·h/mL/mg/kg
- half-life [5]: 3.6 h
- Vd [6]: 5.7 L/kg
- inhibition at 10 µM (hERG): 0.6%
- IC50 (Cytochrome P450 2C9): > 50 µM
- IC50 (Cytochrome P450 2C19): 20 µM
- IC50 (Cytochrome P450 3A4): > 50 µM
- inhibition [7]: 15%
- inhibition [8]: -2%
- inhibition [9]: 0%
- inhibition at 10 µM [10]: -5%
- inhibition [11]: -4%
- inhibition [12]: -7%
- inhibition [13]: 4%
- inhibition [14]: 5%
- inhibition [15]: 15%
- inhibition (Mus musculus [16]): 3%
- inhibition [17]: 2%
- inhibition [18]: -1%
- inhibition (Homo sapiens [19]): 6%
- inhibition [20]: -9%
- inhibition [21]: -1%
- inhibition [22]: -8%
- inhibition [23]: -6%
- inhibition (Homo sapiens [24]): 5%
- inhibition (Rattus norvegicus [25]): -4%
- inhibition [26]: -10%
- Survival (Mus musculus [27]): 135 days
- inhibition [28]: Active
